# Laboratory results published in ChEMBL document CHEMBL5380865, “Linearization of the Brevicidine and Laterocidine Lipopeptides Yields Analogues That Retain Full Antibacterial Activity” (J Med Chem, 2023).
# *1 amine or outer side, *2 acyl side, *3 side chain or, on linkers, in order; H or OH if unused. Where a SMILES comes first, the peptide text is derived from it. [ ]: non-standard residue; d: D form. The star is where a group is joined. ξ: configuration not given here. X1 = C[C@@H](N=[N+]=[N-])[C@H](N[*:1])C(=O)[*:2]; Octanoyl(7-Me) = CC(C)CCCCCC(=O)*; Hexanoyl(4ξ-Me) = CCC(C)CCC(=O)*; dOrn = NCCC[C@@H](N)C(=O)O; Orn = NCCC[C@H](N)C(=O)O
# Assays:
# Escherichia coli [1] = assay: Antibacterial activity Escherichia coli ATCC 25922 assessed as inhibition of visible bacterial growth incubated for 18 hrs by microbroth dilution assay; format: functional
# How it was run: (§1)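 CLSI broth microdilution. Strains streaked from glycerol stocks onto blood agar (16 h, 37 °C); single colonies grown in TSB at 37 °C, 220 rpm, to OD600 about 0.5. Diluted in MHB to 2 × 10^5 CFU/mL and mixed 1:1 with compounds serially diluted in MHB from DMSO stocks (colistin from water stocks), polypropylene plates. Sealed, 18 h at 37 °C, 600 rpm. MIC taken as lowest concentration preventing visible growth, three technical replicates.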
# Klebsiella pneumoniae = assay: Antibacterial activity Klebsiella pneumoniae ATCC 13883 assessed as inhibition of visible bacterial growth incubated for 18 hrs by microbroth dilution assay; format: functional; how it was run: as §1
# Acinetobacter baumannii = assay: Antibacterial activity Acinetobacter baumannii ATCC 17961 assessed as inhibition of visible bacterial growth incubated for 18 hrs by microbroth dilution assay; format: functional; how it was run: as §1
# Pseudomonas aeruginosa = assay: Antibacterial activity Pseudomonas aeruginosa PAO1 assessed as inhibition of visible bacterial growth incubated for 18 hrs by microbroth dilution assay; format: functional
# How it was run: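 CLSI broth microdilution. Colonies from blood agar (16 h, 37 °C) grown in TSB at 37 °C, 220 rpm, to OD600 about 0.5, then diluted in MHB to 2 × 10^5 CFU/mL. Added to DMSO-stock compounds serially diluted in MHB in polypropylene plates. Sealed, 18 h at 37 °C, 600 rpm. MIC = lowest concentration with no visible growth; three technical replicates.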
# Staphylococcus aureus = assay: Antibacterial activity Staphylococcus aureus USA300 assessed as inhibition of visible bacterial growth incubated for 18 hrs by microbroth dilution assay; format: functional; how it was run: as §1
# Escherichia coli [2] = assay: Antibacterial activity Escherichia coli MCR-1 assessed as inhibition of visible bacterial growth incubated for 18 hrs by microbroth dilution assay; format: functional
# How it was run: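 Colistin-resistant E. coli 25922 carrying MCR-1, grown from glycerol stock in kanamycin-supplemented TSB for 16 h at 37 °C, 220 rpm. Diluted 100-fold in kanamycin-supplemented TSB and grown to OD600 about 0.5, then diluted in MHB to 2 × 10^5 CFU/mL. Combined 1:1 with MHB serial dilutions of compounds. Sealed, 18 h at 37 °C, 600 rpm; lowest concentration without visible growth, triplicate technical replicates.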
# [3] = Hemolytic activity in sheep red blood cell assessed as hemolysis at 1 to 128 ug/ml incubated for 1 hrs relative to control; format: toxicity, cell-based, Ovis aries, Erythrocyte; settings: sheep red blood cells (erythrocytes), at 1 to 128 µg/mL, dose 1-128 µg/ml, read-out: Activity
# How it was run: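 Defibrinated sheep erythrocytes washed five times in PBS with 0.002% Tween20 and normalized so the Triton control reads 2.5–3.0 at 415 nm. Mixed 1:1 with compound serial dilutions (128–1 μg/mL) and incubated 1 h at 37 °C, 500 rpm. Supernatant A415 is background-corrected with buffer and expressed as percent of 0.1% Triton X-100 (final). Run in triplicate.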
SMILES,MIC (Escherichia coli [1]),MIC (Klebsiella pneumoniae),MIC (Acinetobacter baumannii),MIC (Pseudomonas aeruginosa),MIC (Staphylococcus aureus),MIC (Escherichia coli [2]),hemolysis at 1 h [3]
CCC(C)CCC(=O)N[C@H](CC(N)=O)C(=O)N[C@H](Cc1ccc(O)cc1)C(=O)N[C@H](Cc1c[nH]c2ccccc12)C(=O)N[C@H](CCCN)C(=O)N[C@@H](CCCN)C(=O)NCC(=O)N[C@H](CCCN)C(=O)N[C@@H](Cc1c[nH]c2ccccc12)C(=O)N[C@H](C(=O)N[C@H](C(=O)NCC(=O)N[C@@H](C)C(N)=O)[C@@H](C)CC)[C@@H](C)O (stereo partly drawn) ({Hexanoyl(4ξ-Me)}-[dN][dY][dW][dOrn][Orn]G[dOrn]WTIGA-NH2),8 µg/mL,8 µg/mL,4 µg/mL,8 µg/mL,> 32 µg/mL,8 µg/mL,–
CC[C@H](C)[C@H](NC(=O)[C@@H](NC(=O)[C@H](Cc1c[nH]c2ccccc12)NC(=O)[C@@H](CCCN)NC(=O)CNC(=O)[C@H](CCCN)NC(=O)[C@@H](CCCN)NC(=O)[C@@H](Cc1c[nH]c2ccccc12)NC(=O)[C@@H](Cc1ccc(O)cc1)NC(=O)[C@@H](CO)NC(=O)CCCCCC(C)C)[C@@H](C)N=[N+]=[N-])C(=O)N[C@@H](CC(N)=O)C(=O)NCC(=O)NCC(N)=O ({Octanoyl(7-Me)}-[dS][dY][dW][dOrn][Orn]G[dOrn]W[X1]INGG-NH2),4 µg/mL,4 µg/mL,2 µg/mL,4 µg/mL,> 32 µg/mL,4 µg/mL,< 0.1%
